Test [1] in a line: Her2 expression decrease, cell viability multiplex – SKBR3 breast tumor cells, AlphaScreen, ATP viability, primary screen (AID 461;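 active = Her2 level under about 52% in both replicate screens, with viability over 70% of control, limit read from the data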;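 for Her2 level: lower value means less Her2 protein in the cells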;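 for viability: percent of carrier control wells set as 100% viability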). The following applies: SKBR3 Her2 protein level, 18-24 h, measured here: SKBR3 viability, ATP luminescence, at 10 µM. A general note: In Alpha technology, singlet oxygen from a donor bead excites a nearby acceptor bead.
Test [2] has as its target Receptor tyrosine-protein kinase erbB-2 (Homo sapiens) (UniProt P04626). The test is described as above. The following applies: 18-24 h, at 10 µM, stronger effect = lower value.
A short description of test [3]: reduced viability of SK-BR-3 breast cancer cells – cell-based, 24 h, human, pilot screen (AID 572;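 active = viability at or below 10% of carrier control in both of two separate runs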;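 note: compound exposure lasted between 18 and 24 h rather than exactly 24 h; 100% = carrier-treated control wells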). The conditions noted are these: SK-BR-3 viability, CellTiter-Glo luminescence, at 10 µM, stronger effect = lower value. (In general: In ATP-based viability assays light output follows the ATP content of the culture.)
Test [4] in a line: HUVEC growth inhibition – cell-based, human, primary screen (AID 575;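 active = viability at or below 30% in both replicate assays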;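 note: 100% = median of untreated cell wells with 0.1% DMSO on each plate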). The conditions noted are these: HUVEC proliferation, CellTiter-Glo luminescence, 72 h; at 10 µM; stronger effect = lower value. The method in brief: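 Assay system: Primary human umbilical vein endothelial cells | Quantity: 1250 cells per well | Medium: Supplemented EBM, 2% fetal bovine serum | Detection: CellTiter-Glo luminescence measuring cellular ATP | Read-out: % viability vs DMSO wells | Plate: Collagen-coated 384-well format | Times: 72 h exposure, 37 °C, 5% CO2, 30 min RT equilibration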

The nature of test [5]: H69AR cell proliferation blockers – human, duplicate replicates, primary screen (AID 580;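 active = viability at or under a set limit in both replicates, limit being median viability minus 3 SD, cut at about 48% in these data, passing the limit was not always enough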;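 note: 100% = mean luminescence of untreated wells and 0% = no signal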). The conditions noted are these: H69AR lung tumor cells viability, ATP luminescence, 72 h; at 10 µM; stronger effect = lower value.
Test [6] can be described thus: MRP1 drug-resistance reversers in H69AR cells – cell-based, doxorubicin co-treatment, pilot screen (AID 601). The conditions noted are these: CellTiter-Glo, 72 h, at 10 µM; for differential viability (reversal): stronger effect = higher value.
The nature of test [7]: yeast transport mutant growth inhibition pilot in 384-well plates, post-Golgi transport modulator project (AID 636; in the data active = inhibition above about 31%). The conditions noted are these: absorbance 615 nm, about 18 h, stronger effect = higher value.
Test [8] in a line: growth suppression of yeast trafficking mutant, preliminary HTS, modulators of trafficking downstream of Golgi apparatus project, 1536-format plate, OD 615 nm (AID 637; in the data active = inhibition above about 30%). The conditions noted are these: yeast transport mutant growth, absorbance 615 nm, 18 h; stronger effect = higher value.
The mark [9] stands for this setting: H69AR cells + 2 uM doxorubicin, measured here: viability with 2 uM doxorubicin, stronger effect = lower value.
Setting [10] is: H69AR cells, compound alone cytotoxicity.

Activity calls are given as the source filed them.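 Rule for the calls, unless noted: active = viability loss from added drug above about 55%, and viability with drug at most 40%, in both replicates (limit read from the data, passing the limit was not always enough); inconclusive = both conditions met in only one replicate; inactive = neither replicate meets both conditions.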

Receptor tyrosine-protein kinase erbB-2 (Homo sapiens), sequence (P04626 whole entry, looked up): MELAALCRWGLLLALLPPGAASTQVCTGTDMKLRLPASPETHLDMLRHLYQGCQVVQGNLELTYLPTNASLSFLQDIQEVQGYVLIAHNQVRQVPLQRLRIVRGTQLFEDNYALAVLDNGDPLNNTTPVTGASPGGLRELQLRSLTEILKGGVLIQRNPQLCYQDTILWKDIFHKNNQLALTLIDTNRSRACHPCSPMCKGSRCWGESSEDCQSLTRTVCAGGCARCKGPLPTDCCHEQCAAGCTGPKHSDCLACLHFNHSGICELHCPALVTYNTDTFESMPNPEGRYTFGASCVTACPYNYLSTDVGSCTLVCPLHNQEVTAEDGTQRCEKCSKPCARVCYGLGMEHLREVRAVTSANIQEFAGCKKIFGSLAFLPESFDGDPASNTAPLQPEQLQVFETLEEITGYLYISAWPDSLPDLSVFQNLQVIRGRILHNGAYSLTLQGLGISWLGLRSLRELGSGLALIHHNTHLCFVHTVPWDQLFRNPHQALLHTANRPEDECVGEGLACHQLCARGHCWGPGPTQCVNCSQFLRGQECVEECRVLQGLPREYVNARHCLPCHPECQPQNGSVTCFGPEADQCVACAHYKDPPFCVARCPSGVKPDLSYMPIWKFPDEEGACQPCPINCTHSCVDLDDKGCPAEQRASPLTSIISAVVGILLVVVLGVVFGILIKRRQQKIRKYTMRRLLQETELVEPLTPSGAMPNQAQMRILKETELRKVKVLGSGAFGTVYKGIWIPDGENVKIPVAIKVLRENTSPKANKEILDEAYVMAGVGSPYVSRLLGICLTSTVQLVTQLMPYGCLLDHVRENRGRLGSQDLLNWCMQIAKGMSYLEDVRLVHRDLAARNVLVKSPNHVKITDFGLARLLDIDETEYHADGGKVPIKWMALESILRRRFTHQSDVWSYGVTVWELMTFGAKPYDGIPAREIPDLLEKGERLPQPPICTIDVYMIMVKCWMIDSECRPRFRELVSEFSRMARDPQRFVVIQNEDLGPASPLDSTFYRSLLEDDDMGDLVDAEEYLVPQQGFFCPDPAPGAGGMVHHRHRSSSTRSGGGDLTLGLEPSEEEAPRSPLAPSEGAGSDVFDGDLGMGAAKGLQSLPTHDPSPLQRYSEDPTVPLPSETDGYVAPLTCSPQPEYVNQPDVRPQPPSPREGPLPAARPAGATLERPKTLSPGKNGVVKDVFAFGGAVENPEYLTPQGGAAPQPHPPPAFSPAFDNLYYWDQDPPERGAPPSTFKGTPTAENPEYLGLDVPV

As to `O=C(NCC1COCCO1)C1CCN(S(=O)(=O)c2ccccc2)CC1` (stereo not given), the viability (commonly a read-out of living cells in per cent, often relative to untreated cells) in test [1] is 90%; in test [3] it was 90% (inactive); in test [4], 106% (inactive); in test [5], 109% (inactive); in test [6] (setting [9]), 99.2%; in test [6] (setting [10]), 109%. For the same compound, the Her2 level in test [2] was 119% (inactive). For the same compound, in test [6] (H69AR cells + 2 uM doxorubicin), the differential viability (reversal) is 10.3% (inactive). Also, the inhibition (as a rule, the change of the read-out against control, counted positive when it falls) in test [7] is 1.2% (inactive); in test [8] it was -7.26% (inactive).

In the case of `CCNC(=O)COc1ccc(Br)cc1Cl`, the viability in test [1] was 96%; in test [3], 96% (inactive); in test [4], 92.1% (inactive); in test [5], 93.2% (inactive); in test [6] (setting [9]) it was 97.6%; in test [6] (setting [10]) it was 93.2%. Moreover, the Her2 level in test [2] was 91% (inactive). Besides, the differential viability (reversal) in test [6] (H69AR cells + 2 uM doxorubicin) is -4.36% (inactive). Also, the results for the inhibition in test [7] and in test [8] were -5% (inactive) and -1.9% (inactive), respectively.

As to `Cc1cccc(COc2ccc(/C(O)=C3\C(=O)C(=O)N(CCN(C)C)C3c3ccncc3)cc2)c1` (stereo not given), the viability in test [1] is 108%; in test [3], 108% (inactive); in test [4], 105% (inactive); in test [5], 97.3% (inactive); in test [6] (setting [9]), 101%; in test [6] (setting [10]) it was 97.3%. In addition, the Her2 level in test [2] was 94% (inactive). Besides, the differential viability (reversal) in test [6] (H69AR cells + 2 uM doxorubicin) is -3.29% (inactive). For the same compound, the inhibition in test [7] is -2.11% (inactive); in test [8] it was 3.28% (inactive).

In the case of `Cc1ccc(NC(=O)c2ccc(NS(=O)(=O)c3c(C)noc3C)cc2)cc1C`, the viability in test [1] is 97%; in test [3] it was 97% (inactive); in test [4], 84.1% (inactive); in test [5] it was 95% (inactive); in test [6] (setting [9]) it was 83.4%; in test [6] (setting [10]), 95%. Also, the Her2 level in test [2] is 81.5% (inactive). In addition, the differential viability (reversal) in test [6] (H69AR cells + 2 uM doxorubicin) was 11.6% (inactive). Besides, the inhibition in test [7] was -2.24% (inactive); in test [8], -4.55% (inactive).

`CC1Cc2nc(SCC(=O)Nc3ccccc3F)n(C)c(=O)c2S1` (stereo not given): the viability in test [1] is 104%; in test [3] it was 104% (inactive); in test [4] it was 92.4% (inactive); in test [5] it was 93.5% (inactive); in test [6] (setting [9]), 93.8%; in test [6] (setting [10]) it was 93.5%. Besides, in test [2], the Her2 level is 89.5% (inactive). Further, the differential viability (reversal) in test [6] (H69AR cells + 2 uM doxorubicin) was -0.345% (inactive). In addition, the figures for the inhibition in test [7] and in test [8] were -7.95% (inactive) and 4.29% (inactive), respectively.

As for `COCC(C)NC(=O)NC(=O)c1ccc(Cl)cc1` (stereo not given), the viability in test [1] was 99.5%; in test [3], 99.5% (inactive); in test [4], 94.6% (inactive); in test [5], 98.7% (inactive); in test [6] (setting [9]) it was 88.3%; in test [6] (setting [10]) it was 98.7%. For the same compound, in test [2], the Her2 level was 93% (inactive). For the same compound, the differential viability (reversal) in test [6] (H69AR cells + 2 uM doxorubicin) was 10.4% (inactive). Further, the results for the inhibition in test [7] and in test [8] were -6.13% (inactive) and 4.76% (inactive), respectively.

As for `O=S(=O)(NCc1cn2ccsc2n1)c1ccc2c(c1)OCCO2`, the viability in test [1] is 117%; in test [3], 117% (inactive); in test [4], 96.4% (inactive); in test [5], 105% (inactive); in test [6] (setting [9]), 95.5%; in test [6] (setting [10]) it was 105%. The Her2 level in test [2] was 102% (inactive). In addition, the differential viability (reversal) in test [6] (H69AR cells + 2 uM doxorubicin) was 9.79% (inactive). Besides, the inhibition in test [7] was -7.07% (inactive); in test [8] it was -2.26% (inactive).

For the compound `O=C(Nc1nc2c(s1)CCc1ccccc1-2)c1cccs1`, the viability in test [1] is 102%; in test [3], 102% (inactive); in test [4] it was 72.2% (inactive); in test [5] it was 82.9% (inactive); in test [6] (setting [9]), 87.9%; in test [6] (setting [10]), 82.9%. Moreover, in test [2], the Her2 level was 74% (inactive). Also, in test [6] (H69AR cells + 2 uM doxorubicin), the differential viability (reversal) is -4.96% (inactive). Besides, the inhibition in test [7] is -3.33% (inactive); in test [8] it was 8.41% (inactive).

For `CCCCC(c1nnnn1CS(=O)(=O)c1ccc(C)cc1)N1CCN(c2ccccc2)CC1` (stereo not given), the viability in test [1] was 102%; in test [3], 102% (inactive); in test [4], 69.5% (inactive); in test [5] it was 90.6% (inactive); in test [6] (setting [9]), 91.3%; in test [6] (setting [10]), 90.6%. Moreover, the Her2 level in test [2] was 88% (inactive). For the same compound, the differential viability (reversal) in test [6] (H69AR cells + 2 uM doxorubicin) is -0.75% (inactive). For the same compound, the inhibition in test [7] is -3.29% (inactive); in test [8], -1.27% (inactive).

Consider `CCOC(=O)c1c(NC(=O)CSc2nnc(-c3ccc(OC)cc3)o2)sc2c1CCC2`, for which the viability was 88% in test [1]; 88% (inactive) in test [3]; 76.1% (inactive) in test [4]; 82.1% (inactive) in test [5]; 90.4% in test [6] (setting [9]); 82.1% in test [6] (setting [10]). Moreover, the Her2 level in test [2] is 100% (inactive). Also, the differential viability (reversal) in test [6] (H69AR cells + 2 uM doxorubicin) is -8.29% (inactive). The inhibition was -0.26% (inactive) in test [7] and -1.77% (inactive) in test [8].

Turning to `Nn1c(SCC(=O)Nc2ccc(F)cc2)nnc1-c1cccnc1`, the viability is 90.5% in test [1]; 90.5% (inactive) in test [3]; 95.1% (inactive) in test [4]; 103% (inactive) in test [5]; 95.5% in test [6] (setting [9]); 103% in test [6] (setting [10]). Moreover, the Her2 level in test [2] is 81% (inactive). Further, the differential viability (reversal) in test [6] (H69AR cells + 2 uM doxorubicin) was 7.72% (inactive). Moreover, the figures for the inhibition in test [7] and in test [8] were -0.26% (inactive) and -3.67% (inactive), respectively.

Turning to `CN(Cc1cccs1)c1ncnc2sccc12`, the viability in test [1] was 112%; in test [3], 112% (inactive); in test [4], 70.7% (inactive); in test [5], 92.4% (inactive); in test [6] (setting [9]) it was 93%; in test [6] (setting [10]) it was 92.4%. Further, the Her2 level in test [2] is 78.5% (inactive). Further, in test [6] (H69AR cells + 2 uM doxorubicin), the differential viability (reversal) was -0.54% (inactive). In addition, the inhibition in test [7] was -4.87% (inactive); in test [8] it was 1.27% (inactive).

On to `CCOC(=O)N1CCN(C(=O)COc2ccc(S(=O)(=O)NC3CCCCC3)cc2C)CC1`, for which the viability in test [1] is 112%; in test [3], 112% (inactive); in test [4], 80.9% (inactive); in test [5], 98.9% (inactive); in test [6] (setting [9]) it was 98.5%; in test [6] (setting [10]), 98.9%. For the same compound, the Her2 level in test [2] is 110% (inactive). Also, the differential viability (reversal) in test [6] (H69AR cells + 2 uM doxorubicin) is 0.31% (inactive). The inhibition in test [7] was -0.4% (inactive); in test [8], -1.31% (inactive).

Consider `CN(c1ccccc1)C(c1ccc(F)cc1)c1nnnn1CC1CCCO1` (stereo not given), for which the viability in test [1] was 104%; in test [3] it was 104% (inactive); in test [4], 97% (inactive); in test [5] it was 94.1% (inactive); in test [6] (setting [9]), 87.6%; in test [6] (setting [10]), 94.1%. Also, the Her2 level in test [2] is 98% (inactive). Moreover, the differential viability (reversal) in test [6] (H69AR cells + 2 uM doxorubicin) was 6.48% (inactive). The inhibition in test [7] was -4.32% (inactive); in test [8], 0.83% (inactive).

Take `CNC(=O)CSc1nnc(-c2cc3c(C)nn(-c4ccccc4)c3s2)n1C`: the viability in test [1] is 112%; in test [3], 112% (inactive); in test [4], 99.2% (inactive); in test [5] it was 109% (inactive); in test [6] (setting [9]) it was 86.9%; in test [6] (setting [10]) it was 109%. In test [2], the Her2 level is 112% (inactive). Further, the differential viability (reversal) in test [6] (H69AR cells + 2 uM doxorubicin) was 22.3% (inactive). In addition, the figures for the inhibition in test [7] and in test [8] were -0.13% (inactive) and -2.54% (inactive), respectively.

For `CCOc1cc(NC(=O)c2ccco2)c(OCC)cc1NC(=O)CCC(=O)NCc1cccnc1`, the viability in test [1] is 95.5%; in test [3], 95.5% (inactive); in test [4], 88.1% (inactive); in test [5], 86.1% (inactive); in test [6] (setting [9]), 90.8%; in test [6] (setting [10]) it was 86.1%. For the same compound, in test [2], the Her2 level was 100% (inactive). The differential viability (reversal) in test [6] (H69AR cells + 2 uM doxorubicin) was -4.71% (inactive). For the same compound, the figures for the inhibition in test [7] and in test [8] were -1.43% (inactive) and -4.17% (inactive), respectively.

For the origin of these results see PubChem BioAssay.
